In the library only some 2.5% were active in any assay of this set; here they are far more common.
TRPC6 activator: activates the mouse TRPC6 cation channel; Q61143; HEK293-TRPC6 membrane potential dye fluorescence; active compounds read high; B-score at 10 µM; 310,000 tested, 0.13% active;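 active means B-score of the integrated fluorescence ratio above library mean plus 3 SD, and starting fluorescence ratio within library mean plus 5 SD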;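 further: higher score means more depolarization so channel activation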
Pemphigus Ab inh: human desmoglein-3 autoantibody binding inhibition | P32926 | DSG3-coupled beads, scFv-anti-DSG3-GFP binding, flow cytometry; active compounds read low | binding (percent of control), % at 10 µM | 310,000 tested, 0.48% active | AID 588358;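 active means binding more than 3 SD below its plate's average and above zero; inconclusive means below that plate limit but binding exactly zero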;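 further: hits lower antibody fragment binding to DSG3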
TRPC4 PAM: allosteric potentiators of mouse TRPC4 channel; Q9QUQ5; HEK293 TRPC4beta/mu-opioid, DAMGO EC20, Fluo-4 Ca2+ flux; active compounds read high; B-score at 10 µM; 310,000 tested, 0.42% active; AID 2227;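 active means B-score of calcium response area above 5 SD of library B-scores, with initial fluorescence ratio within 5 SD of library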;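 further: B-score of integrated fluorescence ratio over time as area under calcium response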
Target sequence (Q9QUQ5 whole entry, looked up): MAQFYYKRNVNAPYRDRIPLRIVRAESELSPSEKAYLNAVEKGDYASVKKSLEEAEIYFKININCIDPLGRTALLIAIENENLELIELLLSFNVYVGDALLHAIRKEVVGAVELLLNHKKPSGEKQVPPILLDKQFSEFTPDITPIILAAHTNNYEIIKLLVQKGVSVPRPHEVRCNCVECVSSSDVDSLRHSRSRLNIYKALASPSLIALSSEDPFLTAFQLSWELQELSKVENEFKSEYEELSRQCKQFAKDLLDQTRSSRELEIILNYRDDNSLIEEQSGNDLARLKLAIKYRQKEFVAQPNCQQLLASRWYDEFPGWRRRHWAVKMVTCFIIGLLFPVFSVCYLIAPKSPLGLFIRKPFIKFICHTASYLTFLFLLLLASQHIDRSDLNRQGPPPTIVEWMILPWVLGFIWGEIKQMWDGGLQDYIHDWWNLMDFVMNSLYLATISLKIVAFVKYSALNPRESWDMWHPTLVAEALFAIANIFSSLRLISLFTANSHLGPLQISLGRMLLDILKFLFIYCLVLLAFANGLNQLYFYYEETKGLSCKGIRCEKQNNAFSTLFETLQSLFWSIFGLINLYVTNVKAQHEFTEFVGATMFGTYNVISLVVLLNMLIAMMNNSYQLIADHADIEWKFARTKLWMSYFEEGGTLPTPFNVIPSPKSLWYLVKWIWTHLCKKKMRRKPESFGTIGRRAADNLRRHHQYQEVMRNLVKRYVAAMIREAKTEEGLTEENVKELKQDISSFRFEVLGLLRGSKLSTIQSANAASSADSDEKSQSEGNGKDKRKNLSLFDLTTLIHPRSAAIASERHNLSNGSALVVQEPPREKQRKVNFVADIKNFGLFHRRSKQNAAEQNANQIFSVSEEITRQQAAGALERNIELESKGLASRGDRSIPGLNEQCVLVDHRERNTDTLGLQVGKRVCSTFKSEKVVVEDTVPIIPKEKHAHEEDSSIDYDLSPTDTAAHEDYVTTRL
TRPC4 agonist: TRPC4 (mouse) channel activation | B-score at 10 µM | Q9QUQ5 | 310,000 tested, 0.49% active | AID 2237 | HEK293 TRPC4beta/mu-opioid, Fluo4 calcium fluorescence; active compounds read high;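 active means B-score above 5 SD of library B-scores, and initial fluorescence ratio not above library mean plus 5 SD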;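 further: positive B-score marks a calcium rise read as TRPC4 activation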
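Assay system: HEK293 cells stably co-expressing mouse TRPC4beta and mu-opioid receptor / Timing: Fluo4 dye loading 45 min at room temperature, 110 s recording / Signal: Fluo4 calcium-sensitive dye fluorescence, kinetic, 1 Hz baseline / Read-out: integrated baseline-normalised fluorescence ratio, converted to per-well B score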
TRPC4 inh: blocks the mouse TRPC4 cation channel; HEK293 TRPC4beta/mu-opioid, DAMGO-evoked Fluo4 calcium flux; active compounds read low; B-score at 10 µM; 300,000 tested, 0.39% active; AID 2247;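 active means B-score over 3 SD under the library average, no early fluorescence shift, positive overall ratio signal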
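Assay system: Stable TRPC4beta/mu-opioid receptor HEK293 cells | Reagent: DAMGO in two steps, submaximal then maximal | Compound dosing: Single concentration per test compound | Signal: Fluo4 Ca2+ flux fluorescence | Evaluation: Per-well B score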
TRPC6 inhibitor: mouse TRPC6 channel inhibition; HEK293-TRPC6, membrane potential dye, ACh-evoked depolarization; active compounds read low; B-score at 10 µM; 310,000 tested, 1.1% active; Q61143;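 active means B-score under library mean minus 3 SD, initial fluorescence not abnormally high, positive integrated signal ratio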;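 further: B-score derived from integrated fluorescence ratio over the kinetic read; more negative B-score means stronger inhibition of depolarization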
TRPC4 spec 2: second selectivity test of TRPC6 inhibitors: effect on mouse TRPC4. HEK293 TRPC4/MOR, membrane potential dye fluorescence; channel activated by saturating DAMGO dose. shares compounds with TRPC6 inhibitor. AID 2776. 920 tested, 42% active. inhibition, % at 10 µM;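 active means compounds whose fluorescence signal differed from control wells by over 3 SD, either direction, in both duplicate plates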
TRPC4 spec: mouse TRPC4 off-target activity of TRPC6 inhibitors | shares compounds with TRPC6 inhibitor | HEK293 TRPC4/mu-opioid, membrane potential fluorescence | activity change, negative = inhibition, % at 10 µM | 920 tested, 61% active | AID 2777;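 active means rise or fall in signal beyond 3 SD of buffer-only wells in both replicate plates, either sign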;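 further: integrated kinetic ratio of fluorescence range over baseline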
HEK293 MPD ctr 2-1: second counter-screen for TRPC6 inhibitors: parental HEK293 cells; 920 tested, 31% active; shares compounds with TRPC6 inhibitor; signal change vs control, % at 10 µM; AID 2779; parental HEK293 membrane potential dye fluorescence; maximal acetylcholine challenge after compound addition;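 active means membrane potential signal moving either way by over 3 SD of the maximum-effect control, in both duplicate plates, meaning non-specific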
HEK293 MPD ctr-1: counter-screen for TRPC6 inhibitors: effect in parental HEK293 cells. shares compounds with TRPC6 inhibitor. 920 tested, 60% active. parental HEK293 membrane potential dye fluorescence. membrane potential signal change, % at 10 µM;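 active means membrane potential signal shifting up or down by more than 3 SD of buffer-only wells, on both duplicate plates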
HEK293 MPD ctr-2: checks TRPC6 modulator effects in parental HEK293 cells. AID 488924. membrane potential dye fluorescence. 2,400 tested, 51% active. shares compounds with TRPC6 inhibitor. membrane potential signal change, % at 10 µM;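 active means membrane potential signal moves up or down beyond 5 SD from buffer-only wells, on both duplicate plates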
HEK293 MPD ctr 2-2: second check of TRPC6 modulator effects in parental HEK293 cells; membrane potential dye fluorescence; after compound, maximal acetylcholine stimulation; 2,400 tested, 14% active; shares compounds with TRPC6 inhibitor; inhibition, % at 10 µM;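 active means membrane potential signal drops by more than 5 SD from the mean control signal, in both duplicate plates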;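 further: plate controls were acetylcholine ECmax control wells for no effect and buffer only wells for full effect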
TRPC4/MOR mod: mouse TRPC4 off-target activity of TRPC6 modulators; shares compounds with TRPC6 inhibitor; HEK293 TRPC4/mu-opioid, membrane potential fluorescence; percent change from control (negative = decrease, positive = increase), % at 10 µM; 2,400 tested, 69% active;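 active means membrane potential signal moved up or down beyond 5 SD of buffer control wells, in both duplicate plates, actives on both sides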;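 further: plate controls were assay buffer wells for no effect and DAMGO maximal-effect wells for full effect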
TRPC4 ctr inh 2: second selectivity test of TRPC6 modulators against mouse TRPC4; shares compounds with TRPC6 inhibitor; inhibition, % at 10 µM; HEK293 TRPC4/mu-opioid, membrane potential dye fluorescence; stimulated with maximal-effect DAMGO; 2,400 tested, 55% active;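 active means drop in membrane potential signal beyond 5 SD of the control wells in both duplicate plates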;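 further: TRPC4 counter screen for TRPC6 hits run under conditions tuned for TRPC6 not TRPC4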
TRPC6 block conf: confirmation of mouse TRPC6 inhibitors | AID 488960 | 3,300 tested, 43% active | HEK293-TRPC6, membrane potential dye, ACh-evoked depolarization | shares compounds with TRPC6 inhibitor | inhibition, % at 10 µM;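 active means fluorescence ratio falls more than 5 SD below the full-stimulation control mean, in both duplicate runs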;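 further: integrated fluorescence ratio of peak minus minimum over baseline after agonist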
TRPC6 act confirm: confirmation of mouse TRPC6 activators; HEK293-TRPC6 membrane potential dye fluorescence, FDSS; 2,800 tested, 11% active; AID 488961; activation, % at 10 µM; shares compounds with TRPC6 inhibitor;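 active means ratio signal rise beyond 5 SD above unstimulated control wells' mean, seen in both duplicate runs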;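 further: plate controls were buffer EC0 wells for no effect and acetylcholine ECmax response for full effect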
An asterisk follows results filed as active; i = inactive; ? = inconclusive; / = no result given.

SMILES	TRPC6 activator	Pemphigus Ab inh	TRPC4 PAM	TRPC4 agonist	TRPC4 inh	TRPC6 inhibitor	TRPC6 block conf	TRPC6 act confirm	others
O=C(CCOc1ccccc1)NCC(c1ccco1)N1CCCCC1 (configuration not stated)	i	/	i	i	i	-5.57*	i	/	HEK293 MPD ctr-2=i;HEK293 MPD ctr 2-2=i;TRPC4/MOR mod=12.0%*;TRPC4 ctr inh 2=i
COCCCn1c(=NC(C)=O)c(C#N)cc2c(=O)n3cccc(C)c3nc21	i	93.3	i	i	i	-5.97*	i	i	HEK293 MPD ctr-2=-140.5%*;HEK293 MPD ctr 2-2=i;TRPC4/MOR mod=-41.5%*;TRPC4 ctr inh 2=28.0%*
O=C(NCc1cccs1)C1CC(c2ccccc2O)=NO1 (configuration not stated)	i	123.7	i	i	i	i	/	/
Cn1c(=O)n(C)c2cc([N+](=O)[O-])c(N3CCN(S(C)(=O)=O)CC3)cc21	i	132.8	i	i	i	i	/	/
CN(C)c1ccc2c3c(ccc(N(C)C)c13)C(=O)OC2	i	107.8	i	i	i	-5.95*	i	i	HEK293 MPD ctr-2=-408.5%*;HEK293 MPD ctr 2-2=i;TRPC4/MOR mod=-67.5%*;TRPC4 ctr inh 2=44.5%*
CN(C)c1ccc(NC(=O)CN2CCN(S(=O)(=O)c3cc(Cl)ccc3Cl)CC2)cc1	i	99.9	i	i	i	i	/	/
COc1cc(NC(=O)CSc2nc3c(C)ccc(C)c3cc2C)c(C(=O)O)cc1OC	i	99.5	i	i	i	i	/	/
COc1ccc(-n2nc(C(=O)c3cccs3)cc(-c3nc4ccccc4[nH]3)c2=N)cc1	i	/	i	i	i	-9.74*	60.6%*	i	TRPC4 spec 2=46.0%*;TRPC4 spec=-21.9%*;HEK293 MPD ctr 2-1=37.0%*;HEK293 MPD ctr-1=-238.5%*
O=C(c1ccc(C(F)(F)F)cc1)N1CCC(=O)N(C(COCc2ccccc2)Cc2ccccc2)CC1 (configuration not stated)	i	101.0	i	i	i	i	/	/
CCC1CCCCN1S(=O)(=O)c1ccc(-n2cnnn2)c(C)c1 (configuration not stated)	i	107.5	i	i	i	i	/	/
CCOc1ccc(/C=C/c2nc(C#N)c(NCCCN(C)C)o2)cc1	i	107.6	i	i	i	-5.47*	38.5%*	i	HEK293 MPD ctr-2=i;HEK293 MPD ctr 2-2=i;TRPC4/MOR mod=i;TRPC4 ctr inh 2=55.5%*
COc1cc(C(=O)NCc2nnc(SCC(=O)Nc3nc4ccccc4s3)o2)cc(OC)c1OC	i	105.5	i	i	i	i	/	/
O=C(CNCC1CCCO1)Nc1ccc(N2CCCCCC2)cc1 (configuration not stated)	i	99.2	i	i	i	-6.28*	i	i	HEK293 MPD ctr-2=i;HEK293 MPD ctr 2-2=i;TRPC4/MOR mod=-16.0%*;TRPC4 ctr inh 2=33.0%*
O=C(NCCN1CCCC1)c1ccc2c(c1)N(Cc1cccc(Cl)c1)C(=O)c1ccccc1S2(=O)=O	i	117.8	i	i	i	i	/	/
CCc1ccc(NC(=O)CNC(=O)[C@@H]2Cc3ccccc3CN2)cc1	i	100.4	i	i	i	i	/	/
CCOC(=O)C1=CN(C(C)C)CCC1=O	/	103.1	/	/	/	/	/	/
COc1ccc(NC(=O)CCC(=O)Nc2ccc3nc(N4CCOCC4)cc(C)c3c2)c(OC)c1	i	/	i	i	i	i	/	/
O=C(O)COc1ccccc1/C=N/NC(=O)CSc1nc2ccccc2n1Cc1ccc(Cl)cc1	i	99.3	i	i	i	i	/	/
COc1cc(/C=C2\C(=O)ON=C2c2ccccc2)cc(Br)c1O	16*	113.0	i	i	i	i	i	148.0%*	HEK293 MPD ctr-2=906.0%*;HEK293 MPD ctr 2-2=i;TRPC4/MOR mod=74.5%*;TRPC4 ctr inh 2=i
O=C(OCCN1CCCC1)C1(c2ccccc2)CCCC1	i	99.4	i	i	i	-8*	63.6%*	/	TRPC4 spec 2=i;TRPC4 spec=9.8%*;HEK293 MPD ctr 2-1=15.5%*;HEK293 MPD ctr-1=12.6%*
Cc1c(Cl)cccc1NC(=O)CC1Sc2ccccc2NC1=O (configuration not stated)	i	93.5	i	i	i	i	/	/
CN(C)CCCNc1oc(-c2cccc(Cl)c2)nc1C#N	i	109.4	i	i	i	-6.85*	i	i	TRPC4 spec 2=i;TRPC4 spec=i;HEK293 MPD ctr 2-1=i;HEK293 MPD ctr-1=i
N=c1c(C(=O)NCC2CCCO2)cc2c(=O)n3ccccc3nc2n1C1CCCCC1 (configuration not stated)	i	108.4	i	i	i	-5.43*	i	i	HEK293 MPD ctr-2=-100.0%*;HEK293 MPD ctr 2-2=i;TRPC4/MOR mod=-23.5%*;TRPC4 ctr inh 2=i
COc1ccc(CCN(C(=O)c2snc(C(N)=O)c2N)C(C(=O)NCC2CCCO2)c2ccc(F)cc2)cc1OC (configuration not stated)	i	123.5	i	i	i	i	/	/
CCNC(=O)C1(c2ccccc2)CCCC1	i	97.9	i	i	i	i	/	/
CC1CCN(C(=O)Cn2c3ccccc3c3nc4n(c(=O)c32)CCS4)CC1	i	/	i	i	i	i	/	/
CCN(CC)c1ccc(/C=N\NC(=O)c2cccc3cc[nH]c23)cc1	i	/	i	i	i	-5.67*	i	i	HEK293 MPD ctr-2=i;HEK293 MPD ctr 2-2=i;TRPC4/MOR mod=-12.5%*;TRPC4 ctr inh 2=54.5%*
Cc1nc(SCC(=O)c2cc(C)n(C3CC3)c2C)c2ccccc2n1	/	103.1	/	/	/	/	/	/
Cc1ccc(C(=O)NC(=S)Nc2ccc(CN3CCCCC3)cc2)c(C)c1	i	103.7	i	i	i	-6.32*	40.5%*	/	HEK293 MPD ctr-2=i;HEK293 MPD ctr 2-2=i;TRPC4/MOR mod=i;TRPC4 ctr inh 2=67.5%*

Screening data: PubChem BioAssay, several laboratories
